In publication PMC12135072 (RSC Medicinal Chemistry, 2025):

Key:
[1] = test system: MCF7 (ATCC – HTB-22, breast carcinoma); test: MTT cell viability assay, MCF7; format: cell-based; conditions: for IC50: Homo sapiens, MCF7, read-out: IC50 MCF7; for higher potency compared to previously reported fused pyran derivative III: MCF7 IC50 versus III
[2] = test system: HCT116 (ATCC – CCL-247, colon carcinoma); test: MTT cell viability assay, HCT116; format: cell-based; conditions: Homo sapiens, HCT-116, read-out: IC50 HCT116
MCF-7 cells = test: Colony formation assay; format: cell-based
[3] = test system: MRC5 (ATCC – CCL-171, human diploid fibroblast cell line); test: cells; conditions: MRC5, read-out: IC50 MRC5
MCF7 spheroids = test: Spheroid formation assay; format: cell-based; conditions: 72 hours of treatment
Procedure, shortened: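 Agar was liquefied in normal saline, sterilized and cast into 3D molds, which were rinsed with culture medium. MCF7 cells were seeded onto the molds and left 20 min to adhere, then medium with varied test-compound concentrations was added. Spheroid dimensions were tracked by live-cell imaging and compared with untreated controls.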

[4] = test system: chorioallantoic membrane (CAM) blood vessel formation; test: Ex ovo chorioallantoic membrane; format: in vivo, chicken; conditions: concentration-dependent, over time
[5] = test system: MRC5 (ATCC – CCL-171, human diploid fibroblast cell line)
MCF7 cell line = test: γH2AX labelling for DNA double-strand breaks; format: cell-based; conditions: compounds at IC50, etoposide 10 μM
Procedure, shortened: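 To detect DNA double-strand breaks, MCF7 cells were exposed to the test compounds for 24 and 48 h, with etoposide as the positive control and 0.1% DMSO as the vehicle. γH2AX labelling was quantified by flow cytometry. n = 3; two-way ANOVA with Tukey's test.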

[6] = test system: A549 (ATCC – CCL-185, lung carcinoma); test: MTT cell viability assay, A549; format: cell-based; conditions: Homo sapiens, A549, read-out: IC50 A549
MCF7 breast cancer cells = test: Apoptosis, annexin V staining and flow cytometry; format: cell-based
Procedure, shortened: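 MCF7 cells were exposed to the test compounds for 24 or 48 h, with etoposide (10 μM) as the positive control and 0.1% DMSO as the untreated control. Cells were stained with annexin V and analysed by flow cytometry into live, early apoptotic and late apoptotic fractions.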

MCF7 cells = test: Cell cycle analysis; format: cell-based; conditions: for S phase population / cells in G1 phase / cells in G2 (G2/M) phase: MCF7, 24 hours; for S phase population: compounds at IC50
Procedure, shortened: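 MCF7 cells were treated with the test compounds for 24 and 48 h, with etoposide as the positive control and 0.1% DMSO as the vehicle. Cells were stained with propidium iodide and their G1, S and G2 distribution was read by flow cytometry. n = 3; two-way ANOVA with Tukey's test.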

[7] = MCF7, 24 hours, compounds at IC50
[8] = MCF7, 24 hours, compounds at IC50, etoposide 10 μM
[9] = MCF7, 48 hours, compounds at IC50, etoposide 10 μM
[10] = MCF7, 48 hours, compounds at IC50, ETP 10 μM

Row | IC50 [1] | IC50 [2] | IC50 [6] | Compound | higher potency compared to previously reported fused pyran derivative III [1] | percentage of colony formation (MCF-7 cells; MCF-7, compound at IC10) | percentage of colony formation (MCF-7 cells; MCF-7, compound at IC50) | percentage of colony formation (MCF-7 cells; MCF-7, compound at IC90) | IC50 [3] | spheroid size versus untreated control (MCF7 spheroids) | new blood vessel formation versus untreated controls [4] | toxicity to MRC5 (MCR5) cells [5] | γH2AX levels (MCF7 cell line; MCF7, 24 hours) | γH2AX levels (MCF7 cell line; MCF7, 48 hours) | live cells (MCF7 breast cancer cells; [7]) | early apoptotic cells (MCF7 breast cancer cells; [8]) | late apoptotic cells (MCF7 breast cancer cells; [8]) | early apoptotic cells (MCF7 breast cancer cells; [9]) | late apoptotic cells (MCF7 breast cancer cells; [9]) | S phase population (MCF7 cells) | cells in G1 phase (MCF7 cells; compounds at IC50, ETP 10 μM) | other results
1 | 8.24 ± 0.19 µM | 143 ± 6.35 µM | 111 ± 4.91 µM | Cc1nccn1-c1ccc(C2C(C#N)=C(N)OC3=C2C(=O)CC(C)(C)C3)cc1 (centres unmarked) [Compound 8a, 2-Amino-7,7-dimethyl-4-(4-(2-methyl-1H-imidazol-1-yl)phenyl)-5-oxo-5,6,7,8-tetrahydro-4H-chromene-3-carbonitrile] | 1.5 fold | 94.3 ± 4.04% | 74.3 ± 2.08% | 5.67 ± 4.04% | > 200 µM | pronounced reduction in size | significant reduction in new blood vessel formation | nontoxic | 2.89 ± 0.99 | 20.3 ± 2.74 | 86.4 ± 0.15% | 4.27 ± 0.20% | 7.6 ± 0.01% | 5.89 ± 0.20% | 6.17 ± 0.13% | 21.11 ± 3.39% | 37.08 ± 5.07% | cells in G2 (G2/M) phase (MCF7 cells; compounds at IC50, ETP 10 μM): 30.63 ± 4.35%; G1 phase population (MCF7 cells; [10]): 47.08 ± 0.6%
2 | 4.22 ± 0.81 µM | 129 ± 5.79 µM | 110 ± 4.94 µM | Cc1cn(-c2ccc(C3C(C#N)=C(N)OC4=C3C(=O)CC(C)(C)C4)cc2)cn1 (centres unmarked) [Compound 8b, 2-Amino-7,7-dimethyl-4-(4-(4-methyl-1H-imidazol-1-yl)phenyl)-5-oxo-5,6,7,8-tetrahydro-4H-chromene-3-carbonitrile] | 3 fold | 97.7 ± 1.53% | 76 ± 2.65% | 15 ± 5% | > 200 µM | marked reduction in size | significant reduction in new blood vessel formation | nontoxic | 4.71 ± 0.75 | 21.62 ± 3.38 | 87.55 ± 0.08% | 2.66 ± 0.12% | 7.87 ± 0.02% | 5.27 ± 0.13% | 9.46 ± 0.22% | 15.11 ± 2.59% | 41.59 ± 7.44% | debris/dead cells (MCF7 breast cancer cells; MCF7, 48 hours, compound at IC50): 0.82 ± 0.30%; live cells (MCF7 breast cancer cells; [9]): 84.45 ± 0.64%; cells in G2 (G2/M) phase (MCF7 cells; compounds at IC50, ETP 10 μM): 30.79 ± 5.11%; G1 phase population (MCF7 cells; [10]): 45.22 ± 0.82%; G2 (G2/M) phase population (MCF7 cells; [10]): 28.83 ± 0.52%
